Laboratory results as given in BindingDB's records for doi:10.1016/j.ejmech.2013.12.052 (Jaypee University of Information Technology, 2014).

What follows are molecules tested against T1, Inhibitor of nuclear factor kappa-B kinase subunit beta (Homo sapiens, UniProt O14920) (assay: Inhibition of FLAG-tagged human recombinant IKKbeta phosphorylation expressed in baculovirus infected insect Sf9 cells after 1 hr by luminescence assay).
T1 sequence (O14920 whole entry): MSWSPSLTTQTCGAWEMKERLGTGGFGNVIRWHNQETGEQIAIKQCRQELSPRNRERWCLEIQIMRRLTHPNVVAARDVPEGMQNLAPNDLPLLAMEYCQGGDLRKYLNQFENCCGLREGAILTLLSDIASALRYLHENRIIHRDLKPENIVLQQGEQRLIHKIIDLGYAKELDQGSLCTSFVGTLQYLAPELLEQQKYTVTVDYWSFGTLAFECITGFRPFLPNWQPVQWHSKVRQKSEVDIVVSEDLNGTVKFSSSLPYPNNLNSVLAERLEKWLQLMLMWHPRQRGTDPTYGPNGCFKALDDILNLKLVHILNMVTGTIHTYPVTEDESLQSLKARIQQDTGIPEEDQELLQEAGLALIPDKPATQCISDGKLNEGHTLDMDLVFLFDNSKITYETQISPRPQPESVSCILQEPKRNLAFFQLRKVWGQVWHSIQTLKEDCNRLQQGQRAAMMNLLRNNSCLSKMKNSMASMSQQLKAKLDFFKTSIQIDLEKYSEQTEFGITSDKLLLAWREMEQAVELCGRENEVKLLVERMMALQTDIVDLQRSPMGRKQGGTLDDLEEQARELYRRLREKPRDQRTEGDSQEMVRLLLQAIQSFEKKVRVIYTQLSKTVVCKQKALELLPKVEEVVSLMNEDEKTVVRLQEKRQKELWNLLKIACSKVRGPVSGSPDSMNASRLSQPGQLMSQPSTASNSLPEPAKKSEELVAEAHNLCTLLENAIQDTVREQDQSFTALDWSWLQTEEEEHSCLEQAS
Method in brief: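 Reaction run 1 h at room temperature in 25 mmol/l HEPES pH 7.5, 10 mmol/l Mg acetate, DTT, 0.01% BSA and 0.01% Tween20, with 500 nmol ATP and GST-IκBα substrate. Kinase-Glo added, 10 min, luminescence from remaining ATP measured.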

IC50 | SMILES
0.94 µM | CC(C)=CC(=O)O[C@@H]1CC(C)(C)C[C@H]2C3=CC[C@@H]4[C@@]5(C)CC[C@H](OC(=O)/C=C/c6ccccc6)C(C)(C)[C@@H]5CC[C@@]4(C)[C@]3(C)CC[C@@]12C(=O)O
1.2 µM | C/C=C(\C)C(=O)O[C@@H]1CC(C)(C)C[C@H]2C3=CC[C@@H]4[C@@]5(C)CC[C@H](OC(=O)/C=C/c6ccccc6)C(C)(C)[C@@H]5CC[C@@]4(C)[C@]3(C)CC[C@@]12C(=O)O

SMILES | IC50
C/C=C(\C)C(=O)O[C@@H]1CC(C)(C)C[C@H]2C3=CC[C@@H]4[C@@]5(C)CC[C@H](O)C(C)(C)[C@@H]5CC[C@@]4(C)[C@]3(C)CC[C@@]12C(=O)O | 2.62 µM
